# Screening data deposited in PubChem by several laboratories.
# The list is not random: actives were taken first. Their share in the collection is about 1.9%.
# Tb hexokinase – T. brucei hexokinase 1 inhibition | recombinant TbHK1, G6PDH-coupled NADH A340 | AID 1430 | inhibition, % at 10 µM | hit rate 0.11% among 220,000;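 active = inhibition of 50% or more in the single-dose primary screen; inactive = inhibition below 50%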
# Hck-Nef inh – blocks Nef-activated human Hck kinase | hit rate 0.68% among 220,000 | inhibition, % at 20 µM | Recombinant Hck-YEEI plus Nef, Z-Lyte FRET kinase assay | P08631;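 active = Hck-Nef kinase inhibition above about 50%, limit read from the data; inactive = inhibition below that limit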
# Runt-SMMHC FRET – Runt domain-CBFb-SMMHC interaction inhibition. Cerulean-Runt/Venus-CBFb-SMMHC FRET ratio 530/480, 1 h. inhibition, % at 20 µM. hit rate 0.74% among 220,000;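 active = mean inhibition across duplicate retests at 20 µM reaching about 50%, limit read from the data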;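 note: inhibitors lower the FRET ratio by blocking Runt binding to CBFb-SMMHC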
# Target sequence (Q01196 whole entry, looked up, the tested form may be a part): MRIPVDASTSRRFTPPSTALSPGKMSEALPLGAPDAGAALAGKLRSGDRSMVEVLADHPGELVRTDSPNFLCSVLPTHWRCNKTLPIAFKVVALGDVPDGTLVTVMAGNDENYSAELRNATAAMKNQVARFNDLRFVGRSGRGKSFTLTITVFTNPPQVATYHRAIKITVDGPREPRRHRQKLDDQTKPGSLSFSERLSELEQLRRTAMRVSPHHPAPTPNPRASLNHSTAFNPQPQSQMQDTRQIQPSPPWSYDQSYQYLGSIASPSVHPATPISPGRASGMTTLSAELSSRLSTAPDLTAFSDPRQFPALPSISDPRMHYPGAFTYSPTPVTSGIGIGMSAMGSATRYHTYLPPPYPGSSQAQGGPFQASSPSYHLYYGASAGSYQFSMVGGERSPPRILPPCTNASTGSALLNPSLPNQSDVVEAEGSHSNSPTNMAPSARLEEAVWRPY
# Target sequence (Q13951 whole entry, looked up, the tested form may be a part): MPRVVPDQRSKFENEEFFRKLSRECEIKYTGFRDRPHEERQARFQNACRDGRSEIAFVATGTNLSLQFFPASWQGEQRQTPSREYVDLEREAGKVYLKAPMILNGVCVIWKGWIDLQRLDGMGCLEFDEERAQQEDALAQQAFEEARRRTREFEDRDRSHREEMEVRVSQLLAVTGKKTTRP
# Runt-CBFb FRET – Runt domain-CBFb interaction inhibition; hit rate 0.46% among 220,000; AID 1496; Cerulean-Runt/Venus-CBFb FRET ratio 530/480, 1 h; inhibition, % at 20 µM;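 active = inhibition over about 50% at 20 µM in the single-dose screen, limit read from the data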
#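 Schedule: protein complex preformed 1 h, compound exposure 1 h, room temperature, dark; test system: Cerulean-labeled Runt domain protein; amount: 100 nM per protein; buffer or medium: Tris 50 mM pH 7.5, KCl, K2SO4, 0.01% BSA; read-out: loss of energy transfer signal; detection: FRET fluorescence; controls: 5 µM unlabeled CBFb as full-inhibition high control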
# RanGTP-Impb inh – inhibitors of RanGTP-importin-beta interaction, primary screen, biochemical, FRET, CFP-Ran, YFP-importin-beta, homogeneous | hit rate 1.1% among 300,000 | inhibition, % (no concentration beside the values) | cell-free CFP-Ran/YFP-importin-beta FRET ratio | AID 2216;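 active = more than half of the replicate wells show a fall in the fluorescence ratio signal beyond about 16%, limit read from the data, passing the limit was not always enough; inconclusive = exactly half of the replicate wells pass the set limit; inactive = fewer than half of replicates pass the limit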
# Hck-Nef confirm – Hck-Nef kinase inhibition, confirmation; hit rate 28% among 1,300; calls only at 10 µM; Recombinant Hck-YEEI:Nef, Z-Lyte FRET kinase assay; shares compounds with Hck-Nef inh; AID 463188;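 active = average inhibition of at least 50%, with Z-scores no higher than 3 in both the phospho-tyrosine peptide and fluorescence counterscreens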
# Hits are given with their value; 0 = inactive; ? = inconclusive; - = no result given; + = active, no number.
SMILES,Tb hexokinase,Hck-Nef inh,Runt-SMMHC FRET,Runt-CBFb FRET,RanGTP-Impb inh,Hck-Nef confirm
Cc1ccc(-n2nc(-c3ccco3)cc2C(=O)O)c(C)c1,0,55,0,0,0,0
Cc1cc(=O)[nH]c(/N=C(\N)Nc2ccc(Oc3ccccc3)cc2)n1,0,52,0,0,0,0
COCCN1CC(C(=O)N2CCC(Oc3ccccc3OC)CC2)CCC1=O (centres undefined),-,-,-,-,0,-
COc1ccccc1C(=O)NNC(=O)C(=O)NC(C)C,0,59,-,-,0,0
Cc1ccc(-c2c(C)nn3c(N4CCOCC4)cc(C)nc23)cc1,-,-,-,-,0,-
Nc1cc(=O)[nH]c(SCC(=O)Nc2cccc(Cl)c2)n1,0,0,0,0,?,-
O=c1cc(N2CCC3(CC2)OCCO3)[nH]c(=O)n1-c1ccc(Cl)cc1,0,0,0,0,0,-
CCN(CC)c1ccc(-c2nn3c(-c4n[nH]c5c4CCC5)nnc3s2)cc1,0,61,0,0,0,0
CCOC(=O)c1c(/N=C/N(C)C)sc(C=O)c1-c1ccccc1,0,98,134,103,0,0
COc1ccccc1NS(=O)(=O)c1cccc(-n2c(O)c(C=Nc3ccccc3C(=O)O)c3ccccc3c2=O)c1,0,62,0,0,0,0
O=C(Cc1cccs1)NCCS(=O)(=O)N1CCN(c2ccccc2F)CC1,-,-,-,-,0,-
O=C(Cn1c2ccccc2c(=O)c2ccccc21)N/N=C/c1cc([N+](=O)[O-])ccc1N1CCCCCC1,0,81,0,0,0,+
CCN(CC)S(=O)(=O)c1cccc(NC(=O)CNc2cccc(S(=O)(=O)N3CCOCC3)c2)c1,-,-,-,-,0,-
Fc1cccc(CSc2nc3ncccc3[nH]2)c1,0,0,0,0,0,-
COc1ccccc1OCCOc1ccc(/C=C2/C(=N)N3OC(C)=CC3=NC2=O)cc1OC,0,89,0,0,0,+
Cc1ccc(S(=O)(=O)CC(=O)Nc2cccc(C)n2)cc1,-,-,-,-,0,-
CCOc1ccc(S(=O)(=O)N2CCN(C(=O)c3sccc3C)CC2)cc1,0,0,0,0,0,-
COc1ccc(N2C3=C(C(=O)CC(C)(C)C3)C(c3ccccc3OC)C3=C2CC(C)(C)CC3=O)cc1,0,74,81,0,149,0
CCOC(=O)C(CCCP(=O)(c1ccccc1)c1ccccc1)(NC(C)=O)C(=O)OCC,0,0,0,0,0,-
CC(/C=N/NC(=O)Cc1cccs1)=C\c1ccco1,0,0,0,0,0,-
CCN1CC=C2C(C#N)=C(N)C(C#N)(C#N)[C@H](c3cccc(OC)c3OC)[C@H]2C1,0,0,62,0,-,-
CCc1ccc2nc(NC(=O)c3ccc4c(=O)[nH]c(CN5CCOCC5)nc4c3)sc2c1,0,109,0,0,0,+
Cc1ccc(S(=O)(=O)c2cc3cc(Br)ccc3oc2=O)cc1,0,0,0,0,0,-
CCc1cc(=S)n2c([nH]c3ccccc32)c1C#N,0,71,0,0,0,0
CC(NCc1cc(Br)ccc1OCC(N)=O)C12CC3CC(CC(C3)C1)C2 (centres undefined),-,-,-,-,0,-
SMILES,Tb hexokinase,Hck-Nef inh,Runt-SMMHC FRET,Runt-CBFb FRET,RanGTP-Impb inh,Hck-Nef confirm
O=C(Nc1ccc2nc(-c3ccco3)c(-c3ccco3)nc2c1)N1CCN(c2ccccn2)CC1,0,57,0,0,33,0
C(=C\c1ccco1)/c1ccc2ccccc2n1,0,54,0,0,0,0
CCN(CC)c1ccc(/C=C2\C(=O)c3ccc(C(=O)O)cc3C2=O)cc1,0,64,0,0,-,0
Cc1c2c(n3c(nc4ccccc43)c1C#N)N(CCCN(C)C)CC2,0,54,91,100,0,0
Cc1cccc2nc(-c3ccccc3)nc(N[C@@H](CO)c3ccccc3)c12,0,0,0,0,0,-
C1CCC(c2nn3c(-c4n[nH]c5c4CCC5)nnc3s2)CC1,0,0,0,0,0,-
O=C(Nc1ccccc1)/C(=C/c1ccc(O)cc1)NC(=O)c1ccco1,-,-,-,-,0,-
O=C(NCc1cnn(-c2ccccc2)c1)C1CCC(=O)N(C2CC2)C1 (centres undefined),-,-,-,-,0,-
Cc1c2c(n3c(nc4ccccc43)c1C#N)N(CCN(C)C)CC2,0,55,91,0,0,0
CC(OC(=O)CN1C(=O)c2ccccc2C1=O)C(=O)NC1CCCCC1C (centres undefined),-,-,-,-,0,-
COCCn1c(N)c(S(=O)(=O)c2cccs2)c2nc3ccccc3nc21,0,0,0,0,0,-
COC(=O)Cn1c2ccccc2c2nc3ccccc3nc21,-,-,-,-,0,-
